Source: ChEMBL document CHEMBL3804820, “2-hydroxyisoquinoline-1,3(2H,4H)-diones (HIDs) as human immunodeficiency virus type 1 integrase inhibitors: Influence of the alkylcarboxamide substitution of position 4” (Eur J Med Chem, 2016)
Calls of active or inactive are those of the source. No cut-off for these calls is given here.

Columns and labels:
[1] = Cytotoxicity against human HepG2 cells assessed as reduction in nuclear size at 30 uM after 72 hrs by fluorescent image analysis relative to untreated control; assay type: cell-based; details: read-out: INH
Procedure, shortened: (§1)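 Contract in vitro cytotoxicity panel covering cell number, intracellular free calcium, nuclear size, membrane permeability and mitochondrial membrane potential. Compounds tested at 1.0, 30.0 and 100.0 µM; values are percentage change versus untreated control, and IC50 where derived.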

[2] = biological target: CYP2C9 (Homo sapiens, UniProt P11712); experiment: Inhibition of human recombinant CYP2C9 using MFC as substrate at 10 uM incubated for 40 mins by fluorimetry relative to control; assay type: ADME; details: recombinant CYP2C9, probe MFC
Procedure, shortened: (§2)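 Recombinant CYP isoforms, each with its fluorogenic substrate: CYP1A2 and CYP2C19 with CEC, CYP2C9 and CYP2D6 with MFC, CYP3A4 with BFC. Read as percentage inhibition of control, standard contract assays.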

[3] = Cytotoxicity against human HepG2 cells assessed as reduction in nuclear size at 100 uM after 72 hrs by fluorescent image analysis relative to untreated control; assay type: cell-based; details: read-out: INH; procedure, shortened: as §1
[4] = Cytotoxicity against human HepG2 cells assessed as reduction in mitochondrial membrane potential at 30 uM after 72 hrs by fluorescent image analysis relative to untreated control; assay type: cell-based; details: read-out: INH; procedure, shortened: as §1
[5] = tested on: MDCK-II; experiment: Inhibition of human P-gp expressed in MDCK2-MDR1 cells assessed as reduction in calcien-AM efflux at 1 uM incubated for 20 mins by fluorimetry relative to control; assay type: cell-based
Procedure, shortened: (§3)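 P-gp efflux inhibition in MDR1-MDCKII cells with calcein AM substrate, tested up to 100.0 µM. Read as percentage inhibition of control.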

[6] = tested on: Human immunodeficiency virus 1; experiment: Selectivity ratio of EC50 for raltegravir resistant HIV1 harboring integrase G140S/Q148H double mutant infected in human MT4 cells to EC50 for wild type HIV1 infected in human MT4 cells; assay type: functional
Procedure, shortened: (§4)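 MT-4 cells were infected with 100–300 CCID₅₀ of virus stock (titrated in MT-4 cells) in the presence of 5-fold serial drug dilutions. EC₅₀ is the concentration giving 50% protection against virus-induced cytopathic effect, read by MTT reduction (MT-4/MTT assay). The value is the fold-change in EC₅₀ for each mutant strain relative to the wild-type HIV-1 strain.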

[7] = biological target: T1, hERG (KCNH2) (Homo sapiens, UniProt Q12809); experiment: in vitro; details: CHO-K1 cells expressing human ERG
[8] = tested on: HepG2; experiment: Cytotoxicity against human HepG2 cells assessed as increase in membrane permeability at 1 uM after 72 hrs by fluorescent image analysis relative to untreated control; assay type: cell-based; details: hepg2, 72 h
[9] = tested on: HepG2; experiment: Cytotoxicity against human HepG2 cells assessed as increase in membrane permeability at 100 uM after 72 hrs by fluorescent image analysis relative to untreated control; assay type: cell-based; details: hepg2, 72 h
[10] = tested on: Human immunodeficiency virus 1; experiment: Antiviral activity against HIV1 3B infected in human MT4 cells at 50 to 100 times antiviral EC50 added 1 to 25 hrs post infection assessed as time required for loss of inhibition of viral replication measured at 30 hrs post infection by p24 ELISA method; assay type: functional
[11] = biological target: T2, CYP1A2 (Homo sapiens, UniProt P05177); experiment: Inhibition of human recombinant CYP1A2 using CEC as substrate at 10 uM incubated for 30 mins by fluorimetry relative to control; assay type: ADME; details: recombinant CYP1A2, probe CEC; procedure, shortened: as §2
T2 sequence (P05177 whole entry): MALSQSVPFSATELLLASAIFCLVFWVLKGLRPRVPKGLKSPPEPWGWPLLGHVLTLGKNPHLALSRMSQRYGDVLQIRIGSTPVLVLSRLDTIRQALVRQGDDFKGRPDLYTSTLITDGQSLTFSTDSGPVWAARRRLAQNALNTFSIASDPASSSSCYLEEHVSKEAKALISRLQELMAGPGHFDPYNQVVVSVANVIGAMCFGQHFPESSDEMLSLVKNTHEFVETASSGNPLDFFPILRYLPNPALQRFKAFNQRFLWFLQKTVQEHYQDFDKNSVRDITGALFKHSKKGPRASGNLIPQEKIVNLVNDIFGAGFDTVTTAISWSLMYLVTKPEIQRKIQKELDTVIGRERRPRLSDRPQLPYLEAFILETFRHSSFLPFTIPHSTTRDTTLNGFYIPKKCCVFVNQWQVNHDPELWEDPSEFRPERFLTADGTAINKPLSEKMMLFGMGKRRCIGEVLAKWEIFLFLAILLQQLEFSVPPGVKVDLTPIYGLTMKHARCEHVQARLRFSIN

[12] = Cytotoxicity against human HepG2 cells assessed as reduction in cell number at 100 uM after 72 hrs by fluorescent image analysis relative to untreated control; assay type: cell-based; details: read-out: INH; procedure, shortened: as §1
[13] = tested on: HepG2; experiment: Cytotoxicity against human HepG2 cells assessed as increase in intracellular free calcium level at 1 uM after 72 hrs by fluorescent image analysis relative to untreated control; assay type: cell-based; details: hepg2, 72 h; procedure, shortened: as §1
[14] = tested on: HepG2; experiment: Cytotoxicity against human HepG2 cells assessed as increase in intracellular free calcium level at 100 uM after 72 hrs by fluorescent image analysis relative to untreated control; assay type: cell-based; details: hepg2, 72 h; procedure, shortened: as §1
[15] = Cytotoxicity against human HepG2 cells assessed as reduction in nuclear size at 1 uM after 72 hrs by fluorescent image analysis relative to untreated control; assay type: cell-based; details: read-out: INH; procedure, shortened: as §1
[16] = tested on: HepG2; experiment: Cytotoxicity against human HepG2 cells assessed as increase in intracellular free calcium level at 30 uM after 72 hrs by fluorescent image analysis relative to untreated control; assay type: cell-based; details: hepg2, 72 h; procedure, shortened: as §1
[17] = Cytotoxicity against human HepG2 cells assessed as reduction in mitochondrial membrane potential at 1 uM after 72 hrs by fluorescent image analysis relative to untreated control; assay type: cell-based; details: read-out: INH; procedure, shortened: as §1
[18] = tested on: Human immunodeficiency virus 1; experiment: Selectivity ratio of EC50 for raltegravir resistant HIV1 harboring integrase N155H mutant infected in human MT4 cells to EC50 for wild type HIV1 infected in human MT4 cells; assay type: functional; procedure, shortened: as §4
[19] = tested on: Human immunodeficiency virus 1; experiment: Selectivity ratio of EC50 for raltegravir resistant HIV1 harboring integrase Q148H mutant infected in human MT4 cells to EC50 for wild type HIV1 infected in human MT4 cells; assay type: functional; procedure, shortened: as §4
[20] = tested on: MDCK-II; experiment: Inhibition of human P-gp expressed in MDCK2-MDR1 cells assessed as reduction in calcien-AM efflux at 30 uM incubated for 20 mins by fluorimetry relative to control; assay type: cell-based; procedure, shortened: as §3
[21] = biological target: CYP2C19 (Homo sapiens, UniProt P33261); experiment: Inhibition of human recombinant CYP2C19 using CEC as substrate at 10 uM incubated for 50 mins by fluorimetry relative to control; assay type: ADME; details: recombinant CYP2C19, probe CEC; procedure, shortened: as §2
[22] = biological target: T1, hERG (KCNH2); experiment: in vitro; details: CHO-K1 cells expressing human ERG; remark: listed apart in the source
[23] = Cytotoxicity against human HepG2 cells assessed as reduction in mitochondrial membrane potential at 100 uM after 72 hrs by fluorescent image analysis relative to untreated control; assay type: cell-based; details: read-out: INH; procedure, shortened: as §1
[24] = Cytotoxicity against human HepG2 cells assessed as reduction in cell number at 30 uM after 72 hrs by fluorescent image analysis relative to untreated control; assay type: cell-based; details: read-out: INH; procedure, shortened: as §1
[25] = biological target: CYP3A4 (Homo sapiens, UniProt P08684); experiment: Inhibition of human recombinant CYP3A4 using BFC as substrate at 10 uM incubated for 30 mins by fluorimetry relative to control; assay type: ADME; details: recombinant CYP3A4, probe BFC; procedure, shortened: as §2
[26] = tested on: MDCK-II; experiment: Inhibition of human P-gp expressed in MDCK2-MDR1 cells assessed as reduction in calcien-AM efflux at 100 uM incubated for 20 mins by fluorimetry relative to control; assay type: cell-based; procedure, shortened: as §3
[27] = Cytotoxicity against human HepG2 cells assessed as reduction in cell number at 1 uM after 72 hrs by fluorescent image analysis relative to untreated control; assay type: cell-based; details: read-out: INH; procedure, shortened: as §1
[28] = biological target: CYP2D6 (Homo sapiens, UniProt P10635); experiment: Inhibition of human recombinant CYP2D6 using MFC as substrate at 10 uM incubated for 40 mins by fluorimetry relative to control; assay type: ADME; details: recombinant CYP2D6, probe MFC; procedure, shortened: as §2
[29] = tested on: HepG2; experiment: Cytotoxicity against human HepG2 cells assessed as increase in membrane permeability at 30 uM after 72 hrs by fluorescent image analysis relative to untreated control; assay type: cell-based; details: hepg2, 72 h
[30] = biological target: T1, hERG (KCNH2); experiment: in vitro; details: CHO-K1 cells expressing human ERG; remark: listed apart in the source

T1 sequence (Q12809 whole entry): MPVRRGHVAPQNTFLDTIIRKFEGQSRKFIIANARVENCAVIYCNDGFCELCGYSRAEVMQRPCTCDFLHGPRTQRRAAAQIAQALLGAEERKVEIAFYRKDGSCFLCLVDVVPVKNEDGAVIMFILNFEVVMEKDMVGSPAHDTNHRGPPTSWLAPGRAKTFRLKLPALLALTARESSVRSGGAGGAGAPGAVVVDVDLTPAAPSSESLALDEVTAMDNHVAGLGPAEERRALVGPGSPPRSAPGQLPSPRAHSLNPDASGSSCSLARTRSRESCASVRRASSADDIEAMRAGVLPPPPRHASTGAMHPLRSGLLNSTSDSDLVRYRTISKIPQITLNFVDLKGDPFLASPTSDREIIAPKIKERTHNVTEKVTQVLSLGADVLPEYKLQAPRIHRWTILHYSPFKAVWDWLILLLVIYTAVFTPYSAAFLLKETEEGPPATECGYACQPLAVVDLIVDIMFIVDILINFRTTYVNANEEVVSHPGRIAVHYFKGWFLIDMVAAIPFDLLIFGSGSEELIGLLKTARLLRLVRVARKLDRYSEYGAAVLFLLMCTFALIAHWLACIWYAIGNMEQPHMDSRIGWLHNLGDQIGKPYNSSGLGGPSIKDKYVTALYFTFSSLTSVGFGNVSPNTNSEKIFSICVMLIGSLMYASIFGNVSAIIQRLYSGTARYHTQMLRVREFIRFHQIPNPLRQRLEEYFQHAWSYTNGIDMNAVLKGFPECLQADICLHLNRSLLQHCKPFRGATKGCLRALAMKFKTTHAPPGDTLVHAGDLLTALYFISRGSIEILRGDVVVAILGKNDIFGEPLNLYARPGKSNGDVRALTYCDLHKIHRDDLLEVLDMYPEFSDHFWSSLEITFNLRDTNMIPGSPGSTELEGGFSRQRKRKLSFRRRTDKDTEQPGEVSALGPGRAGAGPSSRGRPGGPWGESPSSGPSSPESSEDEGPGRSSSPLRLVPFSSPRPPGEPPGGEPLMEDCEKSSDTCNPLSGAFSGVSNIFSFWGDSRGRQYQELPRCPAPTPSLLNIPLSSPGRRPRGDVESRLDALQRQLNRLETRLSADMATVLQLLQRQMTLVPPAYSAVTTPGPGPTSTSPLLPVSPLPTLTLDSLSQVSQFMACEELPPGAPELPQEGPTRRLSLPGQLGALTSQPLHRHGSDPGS
Chain of CYP2C19 (P33261 whole entry): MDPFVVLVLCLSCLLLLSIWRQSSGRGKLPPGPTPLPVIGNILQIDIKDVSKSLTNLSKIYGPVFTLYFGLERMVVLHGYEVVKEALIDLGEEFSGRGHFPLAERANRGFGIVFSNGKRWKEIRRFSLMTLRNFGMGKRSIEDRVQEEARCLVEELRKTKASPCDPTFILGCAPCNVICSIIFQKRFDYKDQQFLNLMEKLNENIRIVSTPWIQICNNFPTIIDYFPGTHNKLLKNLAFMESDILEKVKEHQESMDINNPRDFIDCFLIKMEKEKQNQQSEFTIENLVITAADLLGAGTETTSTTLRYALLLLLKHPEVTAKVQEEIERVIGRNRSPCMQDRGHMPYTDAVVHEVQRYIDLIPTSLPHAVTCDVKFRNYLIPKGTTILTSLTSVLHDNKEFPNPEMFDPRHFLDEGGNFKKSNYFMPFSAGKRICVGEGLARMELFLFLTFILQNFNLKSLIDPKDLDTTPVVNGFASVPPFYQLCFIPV
Chain of CYP2D6 (P10635 whole entry): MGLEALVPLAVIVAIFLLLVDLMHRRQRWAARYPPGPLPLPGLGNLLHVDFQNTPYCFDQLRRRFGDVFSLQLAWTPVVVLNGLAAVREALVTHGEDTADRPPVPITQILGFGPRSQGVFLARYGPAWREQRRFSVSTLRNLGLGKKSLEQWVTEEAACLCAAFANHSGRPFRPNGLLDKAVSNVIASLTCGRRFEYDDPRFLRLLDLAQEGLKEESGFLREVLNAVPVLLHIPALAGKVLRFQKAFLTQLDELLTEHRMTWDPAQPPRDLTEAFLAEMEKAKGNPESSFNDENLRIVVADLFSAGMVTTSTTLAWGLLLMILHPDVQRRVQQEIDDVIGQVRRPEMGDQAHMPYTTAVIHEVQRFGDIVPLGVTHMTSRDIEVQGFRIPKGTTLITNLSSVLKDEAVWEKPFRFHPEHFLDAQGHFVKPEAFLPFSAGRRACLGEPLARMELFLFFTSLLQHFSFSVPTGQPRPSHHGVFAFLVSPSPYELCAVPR
Chain of CYP2C9 (P11712 whole entry, canonical isoform): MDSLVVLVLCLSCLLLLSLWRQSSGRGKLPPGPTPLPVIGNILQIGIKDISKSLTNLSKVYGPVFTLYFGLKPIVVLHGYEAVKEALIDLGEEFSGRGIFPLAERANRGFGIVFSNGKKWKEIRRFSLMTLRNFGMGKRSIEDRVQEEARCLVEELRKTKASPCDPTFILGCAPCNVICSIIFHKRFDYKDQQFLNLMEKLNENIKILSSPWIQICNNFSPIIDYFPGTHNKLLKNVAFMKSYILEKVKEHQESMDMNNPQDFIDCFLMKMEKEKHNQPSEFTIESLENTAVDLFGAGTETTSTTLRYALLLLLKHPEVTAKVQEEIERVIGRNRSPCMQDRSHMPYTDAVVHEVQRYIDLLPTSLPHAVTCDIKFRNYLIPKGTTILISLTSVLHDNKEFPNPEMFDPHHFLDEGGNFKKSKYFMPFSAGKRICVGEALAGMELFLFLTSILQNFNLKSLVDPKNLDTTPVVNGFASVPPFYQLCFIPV
Chain of CYP3A4 (P08684 whole entry): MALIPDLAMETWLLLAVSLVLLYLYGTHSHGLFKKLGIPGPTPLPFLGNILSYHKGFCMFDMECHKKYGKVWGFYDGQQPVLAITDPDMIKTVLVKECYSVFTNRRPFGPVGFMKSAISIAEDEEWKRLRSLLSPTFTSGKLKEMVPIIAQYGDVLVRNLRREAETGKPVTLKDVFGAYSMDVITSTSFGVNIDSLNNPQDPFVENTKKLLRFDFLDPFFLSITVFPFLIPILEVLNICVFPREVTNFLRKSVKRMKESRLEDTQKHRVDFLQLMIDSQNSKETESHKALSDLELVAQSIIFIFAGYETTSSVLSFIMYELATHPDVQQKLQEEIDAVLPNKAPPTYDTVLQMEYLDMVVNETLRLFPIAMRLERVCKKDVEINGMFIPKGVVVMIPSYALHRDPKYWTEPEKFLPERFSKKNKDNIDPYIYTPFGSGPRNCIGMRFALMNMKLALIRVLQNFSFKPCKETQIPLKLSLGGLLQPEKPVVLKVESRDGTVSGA

Molecule O=C(NCc1ccc(F)cc1)C1C(=O)N(O)C(=O)c2ccccc21 (stereo not given) has a cytotoxicity at 72 h, 30 µM [1] of 13.1%, an inhibition at 40 min, 10 µM [2] of 6.4% and a cytotoxicity at 72 h, 100 µM [3] of 18.7%. For the same molecule, the cytotoxicity at 72 h, 30 µM [4] was -21.2%, the inhibition [5] was -5.4% and the “Ratio EC50” value [6] was 1. It also gave an inhibition at 5 min, 10 µM [7] of 13.3%, an Activity [8] of -0.5% and an Activity [9] of 41.2%. For the same molecule, the Activity [10] was “Active”, the inhibition at 0.5 h, 10 µM [11] was 5.2% and the cytotoxicity at 72 h, 100 µM [12] was 16%. The Activity [13] was -1.7%, the Activity [14] was 29.9% and the cytotoxicity at 72 h, 1 µM [15] was -1%. For the same molecule, the Activity [16] was 9.6%, the cytotoxicity at 72 h, 1 µM [17] was 11.8% and the “Ratio EC50” value [18] was 1. The “Ratio EC50” value [19] was 1, the inhibition [20] was -4% and the inhibition at 50 min, 10 µM [21] was 18%. It also gave an inhibition at 5 min, 0.1 µM [22] of 3.4%, a cytotoxicity at 72 h, 100 µM [23] of 6.3% and a cytotoxicity at 72 h, 30 µM [24] of 25.7%. For the same molecule, the inhibition at 0.5 h, 10 µM [25] was 35.9%, the inhibition [26] was -3.7% and the cytotoxicity at 72 h, 1 µM [27] was -22.8%. For the same molecule, the inhibition at 40 min, 10 µM [28] was 6.6%, the Activity [29] was 20.3% and the inhibition at 5 min, 1 µM [30] was 10.6%.
